Holding throughout (type): functional
Common to all, as to conditions: read-out: DIZ

In one test the test system is Escherichia coli. Nature of the test: Antimicrobial activity against Escherichia coli at 1 mg/ml after 24 hrs by agar well diffusion method. Put shortly:
(§1)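 A 0.1 mL aliquot of each bacterial strain was spread on nutrient agar. 4 mm wells were cut with a sterile cork borer and filled with compound in DMSO at a final concentration of 1 mg mL-1. Plates were incubated at 37 °C for 24 h. The inhibition zone diameter around each well was measured and averaged over triplicate measurements.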
In general terms: In agar diffusion tests the substance spreads into inoculated agar from a disc or well.

The subject of the next test is Staphylococcus aureus. Description: Antimicrobial activity against Staphylococcus aureus at 1 mg/ml after 24 hrs by agar well diffusion method. An outline of the steps:
as §1

In a further test the test system is Bacillus subtilis. Description: Antimicrobial activity against Bacillus subtilis at 1 mg/ml after 24 hrs by agar well diffusion method. Put shortly: as §1
In the next test the test system is Candida albicans. Description: Antimicrobial activity against Candida albicans at 1 mg/ml after 48 hrs by agar well diffusion method. An outline of the steps: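 A 0.1 mL aliquot of the yeast was spread on potato dextrose agar. 4 mm cork-borer wells received compound in DMSO at a final concentration of 1 mg mL-1. Plates were incubated at 25 °C for 48 h. The inhibition zone diameter was read and averaged over triplicate measurements.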

For the compound `Cc1[nH]c2ccccc2c1C(=O)c1nn(-c2ccccc2)nc1NC(=O)/C(C#N)=C/N(C)C`, the zone of inhibition at 1000 µg/mL in the test on Escherichia coli amounted to 0 mm; in the test with Staphylococcus aureus it was 0 mm; in the test with Bacillus subtilis it was 2.5 mm; with Candida albicans it was 0 mm.
Regarding `Cn1cc(C(=O)c2nn(-c3ccccc3)nc2N)c2ccccc21`, the zone of inhibition at 1000 µg/mL in the test with Escherichia coli was 6.7 mm; in the test on Staphylococcus aureus, 12.2 mm; with Bacillus subtilis it was 6 mm; in the test on Candida albicans, 10.7 mm.
Consider `Cc1[nH]c2ccccc2c1C(=O)c1nn(-c2ccccc2)nc1N`, for which the zone of inhibition at 1000 µg/mL came out at 8.7 mm in the test with Escherichia coli, 12 mm in the test with Staphylococcus aureus, 12 mm with Bacillus subtilis and 8.7 mm in the test with Candida albicans.
Regarding `Cc1[nH]c2ccccc2c1C(=O)c1nn(-c2ccccc2)nc1NC(=O)CC#N`, the zone of inhibition at 1000 µg/mL was 6.2 mm in the test with Escherichia coli, 0 mm with Staphylococcus aureus, 9.3 mm in the test on Bacillus subtilis and 0 mm in the test with Candida albicans.
For `Cc1[nH]c2ccccc2c1C(=O)c1nn(-c2ccccc2)nc1NC(=O)c1cn[nH]c1N`, the zone of inhibition at 1000 µg/mL in the test on Escherichia coli is 0 mm; in the test with Staphylococcus aureus it was 0 mm; in the test on Bacillus subtilis, 11.3 mm; in the test on Candida albicans, 0 mm.
`Cn1cc(C(=O)c2nn(-c3ccccc3)nc2NC(=O)CC#N)c2ccccc21`: the zone of inhibition at 1000 µg/mL was determined as 0 mm in the test with Escherichia coli, 0 mm in the test on Staphylococcus aureus, 6 mm in the test on Bacillus subtilis and 0 mm in the test on Candida albicans.
As for `Cc1[nH]c2ccccc2c1-c1c(C#N)c(=O)[nH]c2nn(-c3ccccc3)nc12`, the zone of inhibition at 1000 µg/mL in the test with Escherichia coli was determined as 4 mm; with Staphylococcus aureus, 0 mm; in the test with Bacillus subtilis, 6 mm; with Candida albicans, 0 mm.
In the case of `Cc1[nH]c2ccccc2c1C(=O)c1nn(-c2ccccc2)nc1NC(=O)c1cnn2c(-c3ccccc3)ccnc12`, the zone of inhibition at 1000 µg/mL in the test on Escherichia coli came to 5 mm; in the test on Staphylococcus aureus it was 0 mm; with Bacillus subtilis it was 8 mm; in the test on Candida albicans it was 0 mm.
For `Cn1cc(C(=O)c2nn(-c3ccccc3)nc2NC(=O)c2cnn3c(-c4cccs4)ccnc23)c2ccccc21`, the zone of inhibition at 1000 µg/mL in the test on Escherichia coli was 0 mm; with Staphylococcus aureus it was 0 mm; in the test on Bacillus subtilis, 4 mm; in the test on Candida albicans, 5.7 mm.
As to `Cn1cc(C(=O)CC#N)c2ccccc21`, the zone of inhibition at 1000 µg/mL in the test on Escherichia coli came to 0 mm; in the test on Staphylococcus aureus it was 0 mm; in the test with Bacillus subtilis it was 2 mm; in the test with Candida albicans it was 0 mm.
On to `Cc1[nH]c2ccccc2c1C(=O)CC#N`, for which the zone of inhibition at 1000 µg/mL in the test with Escherichia coli worked out at 0 mm; with Staphylococcus aureus it was 0 mm; in the test on Bacillus subtilis, 3.3 mm; in the test on Candida albicans it was 0 mm.
In the case of `Cn1cc(C(=O)/C(C#N)=N/Nc2ccccc2)c2ccccc21`, the zone of inhibition at 1000 µg/mL in the test with Escherichia coli was found to be 0 mm; with Staphylococcus aureus, 0 mm; in the test with Bacillus subtilis, 2.7 mm; in the test with Candida albicans, 0 mm.
With `Cc1[nH]c2ccccc2c1C(=O)/C(C#N)=N/Nc1ccccc1`, the zone of inhibition at 1000 µg/mL in the test on Escherichia coli turned out to be 0 mm; in the test with Staphylococcus aureus it was 0 mm; in the test on Bacillus subtilis, 1.3 mm; in the test on Candida albicans, 0 mm.
As for `CN(C)/C=C(\C#N)C(=O)Nc1nn(-c2ccccc2)nc1C(=O)c1cn(C)c2ccccc12`, the zone of inhibition at 1000 µg/mL with Escherichia coli was found to be 0 mm; in the test on Staphylococcus aureus, 0 mm; in the test on Bacillus subtilis, 3.3 mm; in the test with Candida albicans, 0 mm.
Regarding `Cn1cc(C(=O)c2nn(-c3ccccc3)nc2NC(=O)c2cn[nH]c2N)c2ccccc21`, the zone of inhibition at 1000 µg/mL came out at 0 mm in the test with Escherichia coli, 0 mm in the test with Staphylococcus aureus, 2.7 mm in the test on Bacillus subtilis and 0 mm in the test on Candida albicans.
With `Cn1cc(-c2c(C#N)c(=O)[nH]c3nn(-c4ccccc4)nc23)c2ccccc21`, the zone of inhibition at 1000 µg/mL with Escherichia coli came out at 0 mm; with Staphylococcus aureus it was 0 mm; in the test with Bacillus subtilis, 2 mm; in the test with Candida albicans it was 0 mm.
Consider `Cn1cc(C(=O)c2nn(-c3ccccc3)nc2NC(=O)c2cnn3c(-c4ccccc4)ccnc23)c2ccccc21`, for which the zone of inhibition at 1000 µg/mL with Escherichia coli came out at 0 mm; in the test with Staphylococcus aureus, 0 mm; in the test with Bacillus subtilis, 3.3 mm; in the test with Candida albicans, 0 mm.
Take `Cc1cccc(-c2ccnc3c(C(=O)Nc4nn(-c5ccccc5)nc4C(=O)c4cn(C)c5ccccc45)cnn23)n1`: the zone of inhibition at 1000 µg/mL in the test on Escherichia coli is 0 mm; in the test on Staphylococcus aureus it was 0 mm; in the test on Bacillus subtilis, 2.7 mm; with Candida albicans, 0 mm.
Take `Cn1cc(C(=O)c2nn(-c3ccccc3)nc2NC(=O)/C(C#N)=C/C=C/c2ccccc2)c2ccccc21`: the zone of inhibition at 1000 µg/mL was 0 mm in the test on Escherichia coli, 0 mm with Staphylococcus aureus, 2.7 mm in the test with Bacillus subtilis and 0 mm in the test on Candida albicans.
Regarding `Cc1[nH]c2ccccc2c1C(=O)c1nn(-c2ccccc2)nc1NC(=O)/C(C#N)=C/C=C/c1ccccc1`, the zone of inhibition at 1000 µg/mL in the test with Escherichia coli is 0 mm; with Bacillus subtilis, 3 mm; in the test on Candida albicans, 0 mm.
Regarding `CC1(C)S[C@@H]2[C@H](NC(=O)[C@H](N)c3ccccc3)C(=O)N2[C@H]1C(=O)O` [AMPICILLIN], the zone of inhibition at 1000 µg/mL was found to be 22 mm with Escherichia coli, 5 mm in the test with Staphylococcus aureus and 1 mm in the test with Bacillus subtilis.

These data come from ChEMBL document CHEMBL1772934, “Applications of 2-arylhydrazononitriles in synthesis: preparation of new indole containing 1,2,3-triazole, pyrazole and pyrazolo[1,5-a]pyrimidine derivatives and evaluation of their antimicrobial activities” (2011).
